For one compound, inhibition and inhibition in vivo results are on record in ChEMBL document CHEMBL3853307, “Anti-inflammatory Effect of Methyl Gallate on Experimental Arthritis: Inhibition of Neutrophil Recruitment, Production of Inflammatory Mediators, and Activation of Macrophages” (J Nat Prod, 2016).

Active and inactive are the calls of the source. The calls are words filed in the database; no cut-off is given here.

Assay [1] has as its system Mus musculus. Description: Antiinflammatory activity in C57BL/6 mouse assessed as inhibition of zymosan-induced knee joint edema formation at 0.7 to 70 mg/kg, po administered 1 hr prior to zymosan challenge measured at 6 hrs. The assay is classed as functional, organism-based. The gist of the method:
(§1)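 Male C57BL/6 mice, fasted overnight, dosed orally (vehicle saline/water, 200 μL) or i.p. 1 h before zymosan (500 μg in 25 μL saline, i.a., left knee). Knee swelling measured as change in transverse diameter from basal by digital caliper (mm). Synovial washes (PBS/EDTA) counted on a particle counter; differentials from May-Grünwald-Giemsa cytospins, cells ×10^5/cavity. Sampled at 6 and/or 24 h; seven mice/group.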

The test system of assay [2] is Mus musculus. Put plainly: Antiinflammatory activity in C57BL/6 mouse assessed as inhibition of zymosan-induced neutrophils recruitment in synovial cavity at 0.7 to 70 mg/kg, po administered 1 hr prior to zymosan challenge measured after 6 to 24 hrs by Grunwald-Giemsa-stained cytospin smear. Type of assay: functional, organism-based. Summed up:
as §1

The subject of assay [3] is Mus musculus. Put plainly: Antiinflammatory activity in C57BL/6 mouse assessed as inhibition of zymosan-induced mononuclear cells recruitment in synovial cavity at 0.7 to 70 mg/kg, po administered 1 hr prior to zymosan challenge measured after 6 to 24 hrs by Grunwald-Giemsa-stained cytospin smear. The assay is classed as functional, organism-based.
Assay [4] relates to Mus musculus. Description: Antiinflammatory activity in C57BL/6 mouse assessed as inhibition of zymosan-induced paw edema at 10 to 50 mg/kg, po administered 1 hr prior to zymosan challenge measured after 4 hrs by plethysmography. Type of assay: functional, organism-based. Summed up: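 C57BL/6 mice dosed orally (1−50 mg/kg) before intraplantar zymosan (100 μg/paw in 50 μL saline); contralateral paw got saline. Volume measured by plethysmography at 4 h, edema taken as right minus left paw (μL).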

Assay [5] concerns Mus musculus. Put plainly: Antiinflammatory activity in C57BL/6 mouse assessed as inhibition of zymosan-induced knee joint edema formation at 7 mg/kg, po administered 1 hr prior to zymosan challenge measured at 6 hrs relative to control. Type of assay: functional. The note with it: C57BL/6, Knee joint. The gist of the method:
as §1

Assay [6] concerns Mus musculus. Description: Antiinflammatory activity in C57BL/6 mouse assessed as inhibition of zymosan-induced knee joint edema formation at 7 mg/kg, po administered 1 hr prior to zymosan challenge measured at 24 hrs relative to control. The note with it: C57BL/6, Knee joint. The assay is classed as functional. The gist of the method: as §1
In assay [7] the test system is Mus musculus. Description: Antiinflammatory activity in C57BL/6 mouse assessed as inhibition of zymosan-induced total leukocyte accumulation in articular cavity at 7 mg/kg, po administered 1 hr prior to zymosan challenge measured at 6 hrs. Type of assay: functional, organism-based. Summed up: as §1
For assay [8], the system named is Mus musculus. Put plainly: Antiinflammatory activity in C57BL/6 mouse assessed as inhibition of zymosan-induced synovial hyperplasia at 7 mg/kg, po administered 1 hr prior to zymosan challenge measured at 6 to 24 hrs by hematoxylin and eosin staining-based optical microscopy. Type of assay: functional, organism-based. Summed up:
(§2)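 Mice dosed orally or i.p. 1 h before i.a. zymosan (500 μg/cavity) or saline. Whole knees taken at 6 and 24 h from six mice, fixed in 10% formalin 48 h, decalcified in 10% EDTA/PBS 1−2 weeks, paraffin-embedded. 5 μm sections H&E-stained and examined by light microscopy. Parameter scores summed into an arthritis index; means ± SEM, two experiments.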

Assay [9] has as its system Mus musculus. Put plainly: Antiinflammatory activity in C57BL/6 mouse assessed as inhibition of zymosan-induced arthritis score at 7 mg/kg, po administered 1 hr prior to zymosan challenge measured at 6 to 24 hrs by hematoxylin and eosin staining-based optical microscopy. The assay is classed as functional, organism-based. The gist of the method:
as §2

For assay [10], the system named is Mus musculus. Put plainly: Antiinflammatory activity in C57BL/6 mouse assessed as inhibition of zymosan-induced IL6 production in cell-free supernatant of knee joint synovial washes at 7 mg/kg, po administered 1 hr prior to zymosan challenge measured at 6 to 24 hrs by sandwich ELISA method. Type of assay: functional, organism-based. Summed up:
(§3)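 Male C57BL/6 mice (18−22 g), fasted overnight, dosed orally (in filtered water, 200 μL) or i.p. 1 h before i.a. zymosan (500 μg in 25 μL saline) into left knee; contralateral knee got vehicle. Synovial cavity washed twice with 150 μL PBS/10 mM EDTA at 6 and 24 h; washes spun 400g 10 min, 4 °C. Cytokines measured by sandwich ELISA, LTB4/PGE2 by EIA (pg/mL); six mice/group, two experiments.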
(In general: ELISA stands for enzyme-linked immunosorbent assay.)

For assay [11], the system named is Mus musculus. Put plainly: Antiinflammatory activity in C57BL/6 mouse assessed as inhibition of zymosan-induced PGE2 production in cell-free supernatant of knee joint synovial washes at 7 mg/kg, po administered 1 hr prior to zymosan challenge measured at 6 to 24 hrs by immunosorbent assay. Type of assay: functional, organism-based. Summed up: as §3
The test system of assay [12] is Mus musculus. Description: Antiinflammatory activity in C57BL/6 mouse assessed as inhibition of zymosan-induced LTB4 production in cell-free supernatant of knee joint synovial washes at 7 mg/kg, po administered 1 hr prior to zymosan challenge measured at 6 to 24 hrs by immunosorbent assay. Type of assay: functional, organism-based. Summed up:
as §3

The test system of assay [13] is Neutrophil. Put plainly: Antiinflammatory activity in C57BL/6 mouse neutrophils assessed as inhibition of CXCL1/KC-induced neutrophil chemotaxis at 0.1 to 1 uM preincubated for 1 hr followed by CXCL1/KC-induction measured after 1 hr by Wright-Giemsa staining-based light microscopic method. The assay is classed as functional, cell-based. Summed up: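 Bone marrow neutrophils from C57BL/6 femurs, purified on a 65%/72% Percoll gradient (~85−90% purity). 10^5 cells preincubated 1 h with compound or medium, then placed in a 48-well Boyden chamber over CXCL-1/KC (250 nM) across a 5 μm polycarbonate filter, 60 min at 37 °C, 5% CO2. Filter Wright-Giemsa stained; migrated cells counted in 15 fields; quadruplicate wells.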

Assay [14] relates to Neutrophil. Description: Antiinflammatory activity in C57BL/6 mouse neutrophils assessed as inhibition of neutrophil adhesion to TNFalpha-primed mouse tEnd.1 cells at 0.1 uM preincubated for 1 hr with neutrophils followed by tEND.1 cells addition measured after 1 hr by Giemsa staining-based light microscopic method. The assay is classed as functional, cell-based. Summed up:
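tEnd.1 endothelioma cells (10^4/well, 24 h) primed with mouse TNF-α (10 ng/mL) for 4 h. Bone marrow neutrophils preincubated 1 h with compound (0.1 μM) or fucoidan (25 μg/mL), then added at 50 per tEnd.1 cell for 1 h at 37 °C with shaking. After washing and Giemsa staining, adhesion index = fraction of tEnd.1 with bound neutrophils × neutrophils per tEnd.1 × 100.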

Assay [15] relates to J774.A1. Description: Antiinflammatory activity in mouse J774A.1 cells assessed as inhibition of zymosan and IFNgamma-induced COX2 expression at 1 to 10 uM preincubated for 1 hr followed by zymosan and IFNgamma addition measured after 24 hrs by Western blot analysis. Type of assay: functional, cell-based. The gist of the method: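 J774A.1 cells in six-well plates pretreated 1 h (0.1−10 μM) before zymosan (10 μg per 10^5 cells) and/or IFN-γ (25 U/mL) for 24 h. Lysates (Tris/NaCl/MgCl2/0.5% NP40 with protease inhibitors); 30 μg protein run on 7.5% SDS-PAGE, transferred to PVDF, probed for COX-2, iNOS and α-tubulin.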
A general note: In western blotting, separated proteins are transferred to a membrane and probed.

In assay [16] the test system is J774.A1. Put plainly: Antiinflammatory activity in mouse J774A.1 cells assessed as inhibition of zymosan and IFNgamma-induced cytoplasmic calcium flux at 1 uM preincubated for 1 hr followed by zymosan and IFNgamma addition measured over 10 mins by FLIPR assay. The assay is classed as functional, cell-based. The gist of the method:
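J774A.1 macrophages preincubated 1 h with HBSS or compound (1 μM), then stimulated with zymosan plus IFN-γ. Intracellular calcium followed over 600 s with a FLIPR Calcium Plus kit; mean signal from 360−600 s after stimulus used for analysis; quadruplicate wells.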

A word on the inhibition in vivo: it is how much of the control response was suppressed.

On to `COC(=O)c1cc(O)c(O)c(O)c1` [GALLIC ACID METHYL ESTER], for which the inhibition entry in the assay on Mus musculus [1], in the assay on Mus musculus [2], in the assay with Mus musculus [3], in the assay with Mus musculus [4], with Mus musculus [7] and in the assay with Mus musculus [8] was “Active” throughout. The inhibition result in the assay with Mus musculus [9], with Mus musculus [10], with Mus musculus [11], in the assay on Mus musculus [12], with Neutrophil [13] and with Neutrophil [14] was “Active” each time. Further, the inhibition entry in the assay with J774.A1 [15] and in the assay with J774.A1 [16] was “Active” in each case. For the same compound, the inhibition in vivo at 7 mg/kg was 24% in the assay with Mus musculus [5] and 49% in the assay with Mus musculus [6].
